Source: PubChem (Johns Hopkins Ion Channel Center)
RGS4 inh: human RGS4 inhibition; P49798; HEK293 M3R/RGS4 inducible, Fluo-4 calcium flux; active compounds read high; triggered by carbachol at its EC20; B-score at 10 µM; 310,000 tested, 0.45% active; AID 463165;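 active = B-score, a plate-corrected calcium signal, over three deviations above library mean, with baseline fluorescence within five deviations of library mean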;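 note: RGS4 expression induced by doxycycline in cells with stable M3 receptor; B-score is computed from the integrated fluorescence ratio over baseline after carbachol; higher B-score means a larger calcium signal and so more RGS4 inhibition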
Target sequence (P49798 whole entry, looked up): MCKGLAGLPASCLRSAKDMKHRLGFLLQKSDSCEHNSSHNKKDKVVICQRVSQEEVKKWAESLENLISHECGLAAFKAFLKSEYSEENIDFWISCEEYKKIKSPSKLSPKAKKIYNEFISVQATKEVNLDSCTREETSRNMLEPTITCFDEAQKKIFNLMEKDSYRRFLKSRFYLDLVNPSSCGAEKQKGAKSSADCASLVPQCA
MrgX1 allo act: allosterically activates human MrgX1 receptor signaling; Q96LB2; MrgX1-HEK293, Fluo-4 calcium flux, FDSS; active compounds read high; B-score at 10 µM; 310,000 tested, 0.63% active;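 active = plate-corrected calcium response at least 3 library SD above typical, normal starting fluorescence, not activating the receptor alone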;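 note: compound read alongside a low EC10 to EC30 dose of BAM8-22 agonist; peak minus trough fluorescence over baseline measured at the second addition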
Target sequence (Q96LB2 whole entry, looked up): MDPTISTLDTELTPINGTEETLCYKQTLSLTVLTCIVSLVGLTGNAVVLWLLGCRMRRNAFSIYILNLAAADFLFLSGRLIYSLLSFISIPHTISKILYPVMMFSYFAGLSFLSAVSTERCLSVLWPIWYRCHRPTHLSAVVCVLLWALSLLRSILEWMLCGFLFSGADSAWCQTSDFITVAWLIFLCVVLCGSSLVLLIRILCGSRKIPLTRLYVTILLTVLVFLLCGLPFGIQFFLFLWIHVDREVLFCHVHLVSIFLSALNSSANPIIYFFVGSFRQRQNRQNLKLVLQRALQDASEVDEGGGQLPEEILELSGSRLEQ
RGS4 pot: RGS4 potentiation or activation; HEK293 M3R/inducible RGS4, carbachol calcium flux Fluo4; active compounds read low; AID 463111; 310,000 tested, 0.92% active; B-score at 10 µM;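 active = B-score of the integrated calcium signal more than 4 SD below the library mean, with starting fluorescence not abnormally high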;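 note: negative B-score means reduced calcium response which marks RGS4 activation or potentiation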
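Assay system: Inducible-RGS4 HEK293 cells carrying M3 receptor | Schedule: Compound preincubation 20 min at room temperature before agonist | Signal: Kinetic calcium fluorescence imaging with Fluo4-AM dye, 2 µM | Read-out basis: B score from integrated fluorescence ratio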
MrgX1 antag: antagonists of human MrgX1 receptor; Q96LB2; MRGX1-HEK293 calcium flux, Fluo-4, BAM8-22 antagonism; active compounds read low; B-score at 10 µM; 310,000 tested, 1.3% active; AID 588676;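 active = calcium-response B-score plate-corrected more than 3 library SD below zero, starting fluorescence within 5 deviations, no agonist response on first addition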;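 note: peak minus trough fluorescence over baseline after final BAM8-22 challenge near maximal dose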
MrgX1 agonist: agonists of human MrgX1 receptor; Q96LB2; 310,000 tested, 0.44% active; MrgX1-HEK293 cells, Fluo-4 calcium fluorescence, agonist mode; active compounds read high; B-score at 10 µM;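 active = calcium response B-score plate-corrected fluorescence ratio at least 3 library SD, with starting fluorescence B-score inside 5 SD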
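Material: MrgX1-expressing HEK293 cells / Dosing: compound as first of three additions / Incubation: overnight seeding, then 1 h dark dye loading / Signal: Fluo-4 NW calcium fluorescence / Evaluation: B-scored fluorescence response ratio / Benchmarks: positive and negative control wells on each plate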
The depositor's hits bear a star; i = inactive; . = no result given. A selection: hits, their analogues and other compounds. The true share with any hit is near 3.5%.

SMILES	RGS4 inh	MrgX1 allo act	RGS4 pot	MrgX1 antag	MrgX1 agonist
Cc1cc(NC(=O)c2cc(-c3ccc(OC(C)C)cc3)nc3ccccc23)no1	i	i	i	i	i
Fc1cccc(Cc2noc(CN3CCCN(C4Cc5ccccc5C4)CC3)n2)c1	i	i	-7.5*	i	i
N#C/C(=C\c1ccc(-c2ccc(C(=O)O)cc2)o1)C(=O)Nc1ccc(F)cc1	i	i	i	-4.6*	i
Cc1cc(-c2ccccc2)nc(N/N=C/c2ccccc2)n1	i	i	i	i	i
Cc1cc(C=C2C(=O)c3ccccc3C2=O)c(C)n1-c1ccccc1	i	8.5*	i	i	i
Cc1cc(C)cc(OCC(=O)Nc2cccc(-c3nnc(-c4ccco4)o3)c2)c1	i	i	-7.6*	i	i
CC1CCC(C(C)C)C(OP(=O)(c2ccc(N(C)C)cc2)C(O)c2cccnc2)C1 (configuration not stated)	i	i	i	-8.7*	i
CN(Cc1ccccc1)S(=O)(=O)c1ccc(Cl)c(C(=O)NCCc2ccccn2)c1	i	i	i	i	i
O=C1CC(C(=O)O)(c2ccccc2)c2cccc(F)c21 (configuration not stated)	i	i	i	i	i
C=CCNc1nc(Nc2ccc(-c3nc4ccccc4o3)cc2)nc(N2CCOCC2)n1	i	i	-7.1*	i	i
CC1CC(C)CN(C(=O)Cn2nnc(-c3ccc(Br)cc3)n2)C1 (configuration not stated)	i	i	i	i	i
CCCn1nc([N+](=O)[O-])c(C(C#N)c2nc3ccccc3s2)c(Cl)c1=O (configuration not stated)	i	i	i	i	29*
COc1ccc(CN(C)Cc2cc(=O)oc3cc(C)c(C(C)C)cc23)cc1OC	i	i	-7.1*	i	i
COc1ccc(C(=O)Nc2nc3c(s2)CCCC3)cc1S(=O)(=O)N1CCCc2ccccc21	i	i	i	i	i
Nn1c(SCC(=O)Nc2nccs2)nnc1C1CC1	i	i	i	i	i
CN1CCN(c2ncnc3scc(-c4ccccc4Cl)c23)CC1	i	i	i	i	i
COC(=O)C1=C(C)NC(C)=C(C(=O)OC)C1c1ccccc1[N+](=O)[O-]	i	i	-8.5*	i	i
CCOC(=O)c1ccc(Nc2nc(-c3cccnc3)nc3ccccc23)cc1	i	i	-7.1*	i	i
CCOC(=O)COc1nc(-c2ccco2)cc(-c2ccco2)c1C#N	i	i	-7.2*	i	i
CC(=O)Nc1ccc(S(=O)(=O)NC2CC3CCC2C3)cc1 (configuration not stated)	i	i	i	i	i
O=C1C2CCCCC2C(=O)N1c1ccc(NC2CCCCC2)c([N+](=O)[O-])c1 (configuration not stated)	i	i	i	i	i
O=[N+]([O-])/C=C/c1c(OCc2ccccc2)ccc2ccccc12	13*	i	i	i	i
O=C(NCCc1ccccc1)c1cnn2c(C(F)F)cc(C3CC3)nc12	i	i	i	i	i
COC(=O)C1=C(C)N(C)C(=O)NC1c1c(O)ccc2ccccc12 (configuration not stated)	i	i	i	i	i
CN(C)C(/C=C/Nc1ccc(C#N)cc1)=C(C#N)C#N	i	i	i	-5.2*	i
SMILES	RGS4 inh	MrgX1 allo act	RGS4 pot	MrgX1 antag	MrgX1 agonist
CC1CCN(CCOc2ccc(C(=O)c3ccccc3)cc2)CC1	i	i	i	i	i
O=C1NN(c2ccc(F)cc2)C(=O)/C1=C/c1cccs1	i	i	i	i	30*
CC(C)c1csc(CN2CCC(n3nccc3NC(=O)Cc3ccccc3)CC2)n1	i	i	i	i	i
Cc1noc(C)c1C(=O)NCCc1c(C)[nH]c2ccccc12	i	i	i	i	i
O=c1c2ccccc2nc(-c2ccc(Cl)c(Cl)c2)n1O	i	i	i	i	35*
Nc1c(C(=O)N/N=C/c2ccc(F)cc2)oc2nc(-c3ccccc3)cc(-c3ccco3)c12	i	i	i	-5.4*	i
Cc1ccc(F)c(Oc2cc(NN3CCCCC3)c([N+](=O)[O-])cc2[N+](=O)[O-])c1	i	i	-7.4*	i	i
CN1CCN(CCCNC(=O)c2ccc(/C=C3\Sc4ccccc4N(Cc4ccc(F)cc4)C3=O)cc2)CC1	i	.	-7.5*	.	.
CCOc1ccc(/C=C2\SC(=S)NC2=O)cc1OC	i	i	i	i	i
COCc1cc(C)nc(Sc2nc3c(c(=O)n(C)c(=O)n3C)n2C)c1C#N	i	.	i	.	.
Cc1[nH]nc(SCC(=O)N(C)c2ccccc2)c1[N+](=O)[O-]	i	i	i	i	i
O=C(C1=C(O)C(=O)N(Cc2ccco2)C1c1ccccc1F)c1cccs1 (configuration not stated)	i	i	i	i	i
O=c1c2ccccc2c(-c2n[nH]c(=S)o2)nn1Cc1ccccc1	i	i	i	i	i
NC(=O)C1CCN(C(=O)Nc2csc3ccccc23)CC1	i	i	i	i	i
O=C(Nc1cccc(Cl)c1)Nc1ccc2nccnc2c1	i	i	i	-4.7*	i
O=c1[nH][nH]c(-c2ccccc2O)c1C(C[N+](=O)[O-])c1cccc(Cl)c1 (configuration not stated)	i	i	i	i	i
C#CCN1C(=O)C(O)(CC(=O)/C=C/C=C/c2ccccc2)c2ccccc21 (configuration not stated)	i	6.7*	i	i	i
O=C(CCC1CCN(C(=O)c2cc(C(F)(F)F)ccc2Cl)CC1)NC1CC1	i	i	i	i	i
COC(=O)c1c(NC(=O)Cn2cnc([N+](=O)[O-])n2)sc2c1CCC(C)C2 (configuration not stated)	i	i	-7.6*	i	i
COc1ccc(-n2c(SCC(=O)Nc3ccc(Br)cc3)nc(O)cc2=O)cc1	i	i	i	i	i
CCCCCc1ccc(OCCOCCn2c[n+](C)c3ccccc32)c(CCCCC)c1	i	.	-7.6*	.	.
CC(C)(C)c1cc(C(=O)NNC(=O)Nc2cccc(Cl)c2)n(Cc2ccccc2)n1	i	i	i	i	i
O=C(N=Nc1ccc(NOC(=O)c2ccccc2Br)cc1)c1ccccc1O	i	12*	i	i	i
O=C(O)C[C@H]1c2cc(C(F)(F)F)ccc2S(=O)(=O)N1C1CCCCC1	i	i	i	i	i
